According to ChEMBL document CHEMBL1126160, “Synthesis and structure-activity relationships of 7-diazabicycloalkylquinolones, including danofloxacin, a new quinolone antibacterial agent for veterinary medicine” (J Med Chem, 1992):
In brackets after ≈: the same amount, converted by molar mass.

system: Bordetella bronchiseptica; experiment: In vitro antibacterial activity against aerobically grown Bordetella bronchiseptica (73A009); assay type: functional; settings: not given
Procedure, shortened: (§1)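 Agar dilution MICs. Aerobic strains were tested on brain heart infusion agar and incubated aerobically at 37 °C for 18–20 h.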

Structure (SMILES)	MIC [µg/mL]
CN1[C@@H]2CC[C@H]1CN(c1cc3c(cc1F)c(=O)c(C(=O)O)cn3C1CC1)C2	1.56 (≈ 4.2 µM)
CCn1cc(C(=O)O)c(=O)c2cc(F)c(N3CCN4CCC3CC4)cc21 [BINFLOXACIN]	1.56 (≈ 4.34 µM)

system: Clostridium perfringens; experiment: microbe, parasite or virus in culture; assay type: functional; settings: not given

Structure (SMILES)	MIC [µg/mL]
CN1C[C@@H]2C[C@H]1CN2c1c(F)cc2c(=O)c(C(=O)O)cn(-c3ccc(F)cc3)c2c1Cl	0.78 (≈ 1.75 µM)
CN1[C@@H]2CC[C@H]1CN(c1cc3c(cc1F)c(=O)c(C(=O)O)cn3C1CC1)C2	0.1 (≈ 0.269 µM)
CCn1cc(C(=O)O)c(=O)c2cc(F)c(N3CCN4CCC3CC4)cc21 [BINFLOXACIN]	0.1 (≈ 0.278 µM)

system: Actinobacillus pleuropneumoniae; experiment: In vitro antibacterial activity against anaerobically grown Actinobacillus pleuropneumoniae ([…]); assay type: functional; settings: not given
Procedure, shortened: (§2)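 Agar dilution MICs. Anaerobic strains were tested on tryptose agar with 5% bovine blood and incubated 48 h at 39 °C in an anaerobe chamber under N2/CO2/H2 (80:10:10).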

Structure (SMILES)	MIC [µg/mL]
CN1C[C@@H]2C[C@H]1CN2c1c(F)cc2c(=O)c(C(=O)O)cn(-c3ccc(F)cc3)c2c1Cl	0.78 (≈ 1.75 µM)
CN1[C@@H]2CC[C@H]1CN(c1cc3c(cc1F)c(=O)c(C(=O)O)cn3C1CC1)C2	0.39 (≈ 1.05 µM)
CCn1cc(C(=O)O)c(=O)c2cc(F)c(N3CCN4CCC3CC4)cc21 [BINFLOXACIN]	0.05 (≈ 0.139 µM)

system: Escherichia coli; experiment: In vivo protective dose was evaluated against Escherichia coli (51A266) in mouse(sc); assay type: functional; settings: read-out: PD50
Procedure, shortened: (§3)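 Female CF-1 mice (15 g), groups of 10, challenged ip with 0.5 mL bacterial suspension (P. multocida 59A006 or E. coli 51A266 at 3.0 × 10^8 cfu/mL; S. choleraesuis 58B010 at 8.5 × 10^2 cfu/mL). Drug given sc or po at 30 min, 4 h and 24 h after challenge; survival recorded at 96 h; PD50 by probit analysis.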

Structure (SMILES)	ED50 [mg/kg]
CN1[C@@H]2CC[C@H]1CN(c1cc3c(cc1F)c(=O)c(C(=O)O)cn3C1CC1)C2	0.15
CCn1cc(C(=O)O)c(=O)c2cc(F)c(N3CCN4CCC3CC4)cc21 [BINFLOXACIN]	1.1

system: Staphylococcus aureus; experiment: In vitro antibacterial activity against Aerobically grown Staphylococcus aureus (54B004); assay type: functional; settings: not given; procedure, shortened: as §1

Structure (SMILES)	MIC [µg/mL]
CN1C[C@@H]2C[C@H]1CN2c1c(F)cc2c(=O)c(C(=O)O)cn(-c3ccc(F)cc3)c2c1Cl	0.78 (≈ 1.75 µM)

system: Pasteurella multocida; experiment: In vitro antibacterial activity against aerobically grown Pasteurella multocida (59A006); assay type: functional; settings: not given; procedure, shortened: as §1

Structure (SMILES)	MIC [µg/mL]
CN1[C@@H]2CC[C@H]1CN(c1cc3c(cc1F)c(=O)c(C(=O)O)cn3C1CC1)C2	0.05 (≈ 0.135 µM)
CCn1cc(C(=O)O)c(=O)c2cc(F)c(N3CCN4CCC3CC4)cc21 [BINFLOXACIN]	0.05 (≈ 0.139 µM)

system: Pasteurella multocida; experiment: In vivo protective dose was evaluated against Pasteurella multocida (59A006) in mouse(po); assay type: functional; settings: read-out: PD50; procedure, shortened: as §3

Structure (SMILES)	ED50 [mg/kg]
CN1[C@@H]2CC[C@H]1CN(c1cc3c(cc1F)c(=O)c(C(=O)O)cn3C1CC1)C2	0.98
CCn1cc(C(=O)O)c(=O)c2cc(F)c(N3CCN4CCC3CC4)cc21 [BINFLOXACIN]	1.9

system: Escherichia coli; experiment: Escherichia coli DNA cleavage endpoint value which is the minimum amount required (in micro g/mL) to induce detectable cleavage of supercoiled pBR322 substrate to linear form (gyrase); assay type: functional; settings: read-out: MIC
Procedure, shortened: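 DNA gyrase A and B subunits were purified from E. coli overproducers. About 2 units of holoenzyme were incubated with pBR322 in Tris-HCl pH 7.5 containing MgCl2, spermidine, DTT, 0.2 mM ATP, BSA and tRNA. Drug was added as 2-fold serial dilutions, and reactions ran for 60 min at 25 °C. Reactions were stopped with SDS and proteinase K, then run on agarose and stained with ethidium. The endpoint was the lowest concentration giving detectable linear DNA.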

Structure (SMILES)	minimum concentration inducing gyrase-mediated DNA cleavage [µg/mL]
CN1C[C@@H]2C[C@H]1CN2c1c(F)cc2c(=O)c(C(=O)O)cn(-c3ccc(F)cc3)c2c1Cl	1.56
CN1[C@@H]2CC[C@H]1CN(c1cc3c(cc1F)c(=O)c(C(=O)O)cn3C1CC1)C2	0.78
CCn1cc(C(=O)O)c(=O)c2cc(F)c(N3CCN4CCC3CC4)cc21 [BINFLOXACIN]	1.56

system: Escherichia coli; experiment: In vitro antibacterial activity against Aerobically grown Escherichia coli (51A538); assay type: functional; settings: not given; procedure, shortened: as §1

Structure (SMILES)	MIC [µg/mL]
CN1C[C@@H]2C[C@H]1CN2c1c(F)cc2c(=O)c(C(=O)O)cn(-c3ccc(F)cc3)c2c1Cl	0.78 (≈ 1.75 µM)

system: Salmonella enterica; experiment: In vitro antibacterial activity against Aerobically grown Salmonella choleraesuis (58B015); assay type: functional; settings: not given

Structure (SMILES)	MIC [µg/mL]
CN1C[C@@H]2C[C@H]1CN2c1c(F)cc2c(=O)c(C(=O)O)cn(-c3ccc(F)cc3)c2c1Cl	1.56 (≈ 3.5 µM)

system: Pasteurella multocida; experiment: In vitro antibacterial activity against Aerobically grown Pasteurella multocida (59A006); assay type: functional; settings: not given; procedure, shortened: as §1

Structure (SMILES)	MIC [µg/mL]
CN1C[C@@H]2C[C@H]1CN2c1c(F)cc2c(=O)c(C(=O)O)cn(-c3ccc(F)cc3)c2c1Cl	0.05 (≈ 0.112 µM)

system: Escherichia coli; experiment: In vivo protective dose was evaluated against Escherichia coli (51A266) in mouse(po); assay type: functional; settings: read-out: PD50; procedure, shortened: as §3

Structure (SMILES)	ED50 [mg/kg]
CN1[C@@H]2CC[C@H]1CN(c1cc3c(cc1F)c(=O)c(C(=O)O)cn3C1CC1)C2	3.8
CCn1cc(C(=O)O)c(=O)c2cc(F)c(N3CCN4CCC3CC4)cc21 [BINFLOXACIN]	10.2

system: Salmonella enterica; experiment: In vitro antibacterial activity against aerobically grown Salmonella choleraesuis (58B015); assay type: functional; settings: not given

Structure (SMILES)	MIC [µg/mL]
CN1[C@@H]2CC[C@H]1CN(c1cc3c(cc1F)c(=O)c(C(=O)O)cn3C1CC1)C2	0.2 (≈ 0.538 µM)
CCn1cc(C(=O)O)c(=O)c2cc(F)c(N3CCN4CCC3CC4)cc21 [BINFLOXACIN]	0.2 (≈ 0.556 µM)

system: Pasteurella multocida; experiment: In vivo protective dose was evaluated against Pasteurella multocida (59A006) in mouse(sc); assay type: functional; settings: read-out: PD50; procedure, shortened: as §3

Structure (SMILES)	ED50 [mg/kg]
CN1[C@@H]2CC[C@H]1CN(c1cc3c(cc1F)c(=O)c(C(=O)O)cn3C1CC1)C2	0.37
CCn1cc(C(=O)O)c(=O)c2cc(F)c(N3CCN4CCC3CC4)cc21 [BINFLOXACIN]	0.63

system: not listed separately; experiment: In vitro evaluation for antibacterial activity against anaerobically grown Treponema hyodysenteriae (94A007); assay type: functional; settings: Brachyspira hyodysenteriae

Structure (SMILES)	MIC [µg/mL]
CN1C[C@@H]2C[C@H]1CN2c1c(F)cc2c(=O)c(C(=O)O)cn(-c3ccc(F)cc3)c2c1Cl	> 3.13
CN1[C@@H]2CC[C@H]1CN(c1cc3c(cc1F)c(=O)c(C(=O)O)cn3C1CC1)C2	0.78 (≈ 2.1 µM)
CCn1cc(C(=O)O)c(=O)c2cc(F)c(N3CCN4CCC3CC4)cc21 [BINFLOXACIN]	1.56 (≈ 4.34 µM)

system: Trueperella pyogenes; experiment: In vitro antibacterial activity against anaerobically grown Actinomyces pyogenes (14D002); assay type: functional; settings: not given; procedure, shortened: as §2

Structure (SMILES)	MIC [µg/mL]
CN1C[C@@H]2C[C@H]1CN2c1c(F)cc2c(=O)c(C(=O)O)cn(-c3ccc(F)cc3)c2c1Cl	> 3.13
CN1[C@@H]2CC[C@H]1CN(c1cc3c(cc1F)c(=O)c(C(=O)O)cn3C1CC1)C2	3.13 (≈ 8.43 µM)
CCn1cc(C(=O)O)c(=O)c2cc(F)c(N3CCN4CCC3CC4)cc21 [BINFLOXACIN]	3.13 (≈ 8.71 µM)

system: Actinobacillus pleuropneumoniae; experiment: Compound was evaluated for minimum effective dose against Actinobacillus pleuropneumonia, peroral dose administration; assay type: functional; settings: po, read-out: MED
Procedure, shortened: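 Cross-bred swine, 8.5–12.5 kg; intranasal challenge with A. pleuropneumoniae strain B316HM, grown overnight on enriched BHI agar at 37 °C in 5–10% CO2 and standardized by OD to 10^9 cfu/mL, three 1-mL increments per nostril. Single treatment (SID × 1): im 1% or 2.5% solution in sterile water into ham within 1 h of challenge, or oral gavage of 0.5% solution in sterile water.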

Structure (SMILES)	minimal effective dose [mg/kg]
CCn1cc(C(=O)O)c(=O)c2cc(F)c(N3CCN4CCC3CC4)cc21 [BINFLOXACIN]	2.5

system: Escherichia coli; experiment: In vitro antibacterial activity against aerobically grown Escherichia coli (51A538); assay type: functional; settings: not given; procedure, shortened: as §1

Structure (SMILES)	MIC [µg/mL]
CN1[C@@H]2CC[C@H]1CN(c1cc3c(cc1F)c(=O)c(C(=O)O)cn3C1CC1)C2	0.1 (≈ 0.269 µM)
CCn1cc(C(=O)O)c(=O)c2cc(F)c(N3CCN4CCC3CC4)cc21 [BINFLOXACIN]	0.2 (≈ 0.556 µM)

system: Mannheimia haemolytica; experiment: Compound was evaluated for minimum effective dose against Pasteurella haemolytica, intramuscular dose administration; assay type: functional; settings: im, read-out: MED
Procedure, shortened: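 Calves acid-treated intratracheally with 0.6 mL 8% acetic acid at 24 h and 4 h before endotracheal challenge with 50 mL P. haemolytica B280PA (~5 × 10^8 cfu/mL). im dosing of 2.5% or 5% solution in sterile water, day 0 and day 1 (SID × 2). Clinical signs and temperature recorded days 0–5; lungs scored and cultured. MED = lowest dose giving significant (65%) reduction of lung pathology.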

Structure (SMILES)	minimal effective dose [mg/kg]
CN1[C@@H]2CC[C@H]1CN(c1cc3c(cc1F)c(=O)c(C(=O)O)cn3C1CC1)C2	0.3
CCn1cc(C(=O)O)c(=O)c2cc(F)c(N3CCN4CCC3CC4)cc21 [BINFLOXACIN]	0.3

system: Staphylococcus aureus; experiment: In vitro antibacterial activity against aerobically grown Staphylococcus aureus (54B004); assay type: functional; settings: not given; procedure, shortened: as §1

Structure (SMILES)	MIC [µg/mL]
CN1[C@@H]2CC[C@H]1CN(c1cc3c(cc1F)c(=O)c(C(=O)O)cn3C1CC1)C2	0.1 (≈ 0.269 µM)
CCn1cc(C(=O)O)c(=O)c2cc(F)c(N3CCN4CCC3CC4)cc21 [BINFLOXACIN]	0.39 (≈ 1.09 µM)

system: not listed separately; experiment: In vitro antibacterial activity against Aerobically grown Pasteurella haemolytica (59B018); assay type: functional; settings: Mannheimia haemolytica; procedure, shortened: as §1

Structure (SMILES)	MIC [µg/mL]
CN1C[C@@H]2C[C@H]1CN2c1c(F)cc2c(=O)c(C(=O)O)cn(-c3ccc(F)cc3)c2c1Cl	0.78 (≈ 1.75 µM)
CN1[C@@H]2CC[C@H]1CN(c1cc3c(cc1F)c(=O)c(C(=O)O)cn3C1CC1)C2	0.1 (≈ 0.269 µM)
CCn1cc(C(=O)O)c(=O)c2cc(F)c(N3CCN4CCC3CC4)cc21 [BINFLOXACIN]	0.1 (≈ 0.278 µM)

system: Bordetella bronchiseptica; experiment: In vitro antibacterial activity against Aerobically grown Bordetella bronchiseptica (73A009); assay type: functional; settings: not given; procedure, shortened: as §1

Structure (SMILES)	MIC [µg/mL]
CN1C[C@@H]2C[C@H]1CN2c1c(F)cc2c(=O)c(C(=O)O)cn(-c3ccc(F)cc3)c2c1Cl	> 1.56

system: Actinobacillus pleuropneumoniae; experiment: Compound was evaluated for minimum effective dose against Actinobacillus pleuropneumonia, intramuscular dose administration; settings: im, read-out: MED

Structure (SMILES)	minimal effective dose [mg/kg]
CN1[C@@H]2CC[C@H]1CN(c1cc3c(cc1F)c(=O)c(C(=O)O)cn3C1CC1)C2	0.3
CCn1cc(C(=O)O)c(=O)c2cc(F)c(N3CCN4CCC3CC4)cc21 [BINFLOXACIN]	0.3

system: not listed separately; experiment: compound was evaluated for aqueous solubility at pH 7.2; assay type: physicochemical; settings: buffer
Procedure, shortened: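 Excess solid (~5 mg) shaken in 3 mL 0.05 M phosphate buffer pH 7.2 at 23 ± 1 °C in duplicate vials up to 3 days, pH readjusted to 7.2 after each sampling; filtered (0.45 nylon) samples analysed by HPLC.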

Structure (SMILES)	solubility [µg/mL]
CCn1cc(C(=O)O)c(=O)c2cc(F)c(N3CCN4CCC3CC4)cc21 [BINFLOXACIN]	49 (≈ 136 µM)

system: Phocaeicola vulgatus; experiment: In vitro antibacterial activity against anaerobically grown Bacteroides vulgatus (78D029); assay type: functional; settings: not given; procedure, shortened: as §2

Structure (SMILES)	MIC [µg/mL]
CN1C[C@@H]2C[C@H]1CN2c1c(F)cc2c(=O)c(C(=O)O)cn(-c3ccc(F)cc3)c2c1Cl	> 3.13
CN1[C@@H]2CC[C@H]1CN(c1cc3c(cc1F)c(=O)c(C(=O)O)cn3C1CC1)C2	1.56 (≈ 4.2 µM)
CCn1cc(C(=O)O)c(=O)c2cc(F)c(N3CCN4CCC3CC4)cc21 [BINFLOXACIN]	> 3.13
